Among the data in ChEMBL document CHEMBL1123492, “Carboxyl-modified amino acids and peptides as protease inhibitors” (J Med Chem, 1986) are Ki values, retold here.

Structures are written as SMILES. Where a SMILES comes first, the peptide text is derived from it.

Assay [1] has as its target T1, Papain (Carica papaya, UniProt P00784).
T1 sequence (P00784 whole entry): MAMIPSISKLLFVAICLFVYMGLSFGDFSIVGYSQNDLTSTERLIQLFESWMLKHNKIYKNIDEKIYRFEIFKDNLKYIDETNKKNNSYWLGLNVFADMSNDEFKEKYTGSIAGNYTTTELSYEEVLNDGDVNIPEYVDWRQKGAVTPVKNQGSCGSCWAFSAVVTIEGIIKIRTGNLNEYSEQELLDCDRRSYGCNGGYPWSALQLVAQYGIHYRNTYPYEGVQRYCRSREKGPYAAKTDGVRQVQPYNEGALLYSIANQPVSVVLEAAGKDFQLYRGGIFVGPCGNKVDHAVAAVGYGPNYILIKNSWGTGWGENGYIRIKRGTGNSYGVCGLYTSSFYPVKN
The assay can be described thus: Compound was tested for Inhibition of Papain. An outline of the steps:
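Papain activated 45 min at 25 °C in 50 mM phosphate pH 6.2 with 1 mM EDTA and 0.25 mM cysteine, made fresh daily. N-Cbz-Gly p-nitrophenyl ester hydrolysis at 25 °C read at 340 nm (Δε 6000 M⁻¹ cm⁻¹), corrected for nonenzymic hydrolysis. Compounds in acetonitrile or DMF, final <2.5% v/v. Reversible Ki by Lineweaver–Burk; irreversible Ki and k2 by Kitz–Wilson.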

Assay [2] is described as follows: Compound was tested for Inhibition of Leucine aminopeptidase-M.
Assay [3] is described as follows: Compound was tested for Inhibition of leucine aminopeptidase-C.
For assay [4], the target named is T2, Dipeptidyl peptidase 1 (Homo sapiens, UniProt P53634). Put plainly: Compound was tested for Inhibition of Dipeptidyl aminopeptidase 1. An outline of the steps:
(§1)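 Cathepsin C diluted 1:200 daily in ice-cold 50 mM citrate pH 5 with 10 mM cysteamine. Gly-Phe p-nitroanilide hydrolysis at 37 °C read at 405 nm (Δε 9900 M⁻¹ cm⁻¹), started by adding substrate to prewarmed enzyme/inhibitor. Irreversible inhibition: enzyme preincubated with varied inhibitor levels, aliquots diluted into substrate over time. k_app from ln(% activity) vs time; Ki and k2 from 1/k_app vs 1/[I].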

The nature of assay [5]: Compound was tested for Inhibition of Leucine aminopeptidase-M; NI is No inhibition at 40 mM.
Assay [6] deals with Chymotrypsinogen A (Bos taurus, UniProt P00766). The assay can be described thus: Compound was tested for Inhibition of Chymotrypsinogen. In a few lines:
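Chymotrypsin hydrolysis of glutaryl-L-Phe p-nitroanilide followed photometrically. Km of substrate and Ki of reversible inhibitors from Lineweaver–Burk double-reciprocal plots, Ki from replots of Km(app)/Vmax vs [I]; slopes and intercepts by linear regression. Test compounds added in methanol (<5% of final volume).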

Assay [7] deals with T2, Dipeptidyl peptidase 1. The assay can be described thus: Compound was tested for Inhibition of dipeptidyl Dipeptidyl aminopeptidase 1. In a few lines: as §1

T2 sequence (P53634 25-134 limits assumed): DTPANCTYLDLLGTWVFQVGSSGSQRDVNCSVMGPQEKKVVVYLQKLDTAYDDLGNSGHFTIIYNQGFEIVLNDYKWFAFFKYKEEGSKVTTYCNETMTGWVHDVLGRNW
T2 sequence (P53634 231-394 limits assumed): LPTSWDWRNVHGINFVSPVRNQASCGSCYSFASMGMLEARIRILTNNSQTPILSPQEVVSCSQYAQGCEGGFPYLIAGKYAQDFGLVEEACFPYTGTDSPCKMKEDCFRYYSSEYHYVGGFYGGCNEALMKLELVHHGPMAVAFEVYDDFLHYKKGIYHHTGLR
T2 sequence (P53634 395-463 limits assumed): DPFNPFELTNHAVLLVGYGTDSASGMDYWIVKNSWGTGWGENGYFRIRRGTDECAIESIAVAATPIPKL

As for `CC(=O)NC(Cc1ccccc1)C(=O)NCC(=N)S` (stereo not drawn), the Ki in assay [1] came to 0.095 mM.

As for `COC(=O)/C=C/C(N)Cc1ccccc1` (stereo not drawn), the Ki in assay [2] is 61 mM; in assay [3] it was 23.7 mM.

With `CS(=O)(=O)/C=C/C(N)Cc1ccccc1` (stereo not drawn), the inhibitory constant (Ki) in assay [2] was determined as 3.7 mM; in assay [3], 8.8 mM.

For the compound `N#CC(Cc1ccccc1)NC(=O)CN` (stereo not drawn), the affinity in assay [4], expressed as Ki, was 0.0027 mM.

For `CC(=O)NC(Cc1ccccc1)C(=O)NCC#N` (stereo not drawn), the affinity in assay [1] corresponds to a Ki of 0.0011 mM.

On to `N=C(S)C(N)Cc1ccccc1` (stereo not drawn), for which the Ki entry in assay [5] was “No inhibition”.

Compound `CC(=O)NC(/C=C/S(C)(=O)=O)Cc1ccccc1` (stereo not drawn) came in with a Ki in assay [6] of 29.4 mM.

In turn, `CC(=O)NC(C#N)Cc1ccccc1` (stereo not drawn) returned a Ki in assay [6] of 5.3 mM.

In assay [4], `COC(=O)/C=C/C(Cc1ccccc1)NC(=O)CN` (stereo not drawn) had a Ki of 0.22 mM.

`C=CCNC(=O)C(Cc1ccccc1)NC(C)=O` (stereo not drawn): the Ki in assay [1] is 9.2 mM.

As for `COC(=O)CCCNC(=O)C(Cc1ccccc1)NC(C)=O` (stereo not drawn), the inhibition constant Ki in assay [1] turned out to be 19.5 mM.

Consider `N#CC(N)Cc1ccccc1` (stereo not drawn), for which the inhibition constant (Ki) came to 67 mM in assay [2] and 26.4 mM in assay [3].

In assay [4], `CS(=O)(=O)/C=C/C(Cc1ccccc1)NC(=O)CN` (stereo not drawn) displayed a Ki of 0.18 mM.

As to `CC(=O)NC(Cc1ccccc1)C(N)=S` (stereo not drawn), the Ki in assay [6] was determined as 23 mM.

The compound `COC(=O)/C=C/C(Cc1ccccc1)NC(C)=O` (stereo not drawn) displayed a Ki in assay [6] of 30.8 mM. This Ki and that of the compound before are within 1.5-fold of each other.

Compound `CC(=O)NC(Cc1ccccc1)C(N)=O` (stereo not drawn) gave a Ki in assay [6] of 13.9 mM.

In the case of `NCC(=O)N[C@@H](Cc1ccccc1)C(N)=O` (H-Gly-Phe-NH2), the affinity in assay [7], expressed as Ki, was 6.2 mM.

The compound `CC(=O)N[C@@H](Cc1ccccc1)C(=O)NCC(N)=O` (Ac-Phe-Gly-NH2) returned a Ki in assay [1] of 4.7 mM.

Turning to `NC(=O)C(N)Cc1ccccc1` (stereo not drawn), the Ki in assay [2] amounted to 14.8 mM; in assay [3] it was 14.1 mM.
